Calls of active or inactive are those of the source. The calls are words filed in the database; no cut-off is given here.

By CC50 is commonly meant the concentration at which the toxic effect on the cells reaches its halfway point. In general, EC50 refers to the concentration at which the effect is half-maximal.

Series [1] is described as follows: Cytotoxicity against human J-Lat (A2) cells assessed as effect on cell viability at 0.3 uM after 72 hrs by flow cytometric analysis. The series is classed as cell-based. In short, it runs like this: (§1)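 J-Lat (A2) cells, 1x10^6 cells/well, incubated with the test agent at 37 °C for 72 h. GFP-expressing cells and percent viable cells measured by flow cytometry. Two independent experiments.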
On the technique in general: Flow cytometry measures light scatter and fluorescence of single cells or particles in a stream.

Series [2] is described as follows: Cytotoxicity against human Jurkat cells assessed as reduction in cell viability after 72 hrs by CellTiter-Glo luminescent cell viability assay. The format is cell-based.
Series [3] can be described thus: Cytotoxicity against human U937 cells assessed as reduction in cell viability after 48 hrs by CellTiter-Glo luminescent cell viability assay. The series is classed as cell-based, U-937. In short, it runs like this: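 U937 cells (HIV-1-negative parental line of U1) at 2x10^5 cells/ml exposed to a range of concentrations for 48 h at 37 °C. Viability read by CellTiter-Glo luminescence. CC50 ± SD derived from 3 independent experiments.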
A general note: ATP-based viability assays read luminescence as a measure of living cells.

The subject of series [4] is Human immunodeficiency virus 1. Put plainly: Reactivation of latent HIV1 infected in human U1 cells assessed as increase in p24 production after 48 hrs by ELISA relative to vorinostat. The format is functional. In short, it runs like this:
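U1 cells at 2x10^5 cells/ml incubated with a range of concentrations at 37 °C for 48 h. Supernatant p24 measured by HIV p24 ELISA. EC50 ± SD derived from 3 independent experiments.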
(An ELISA detects its analyte on a solid surface through an enzyme-linked reagent.)

The subject of series [5] is Human immunodeficiency virus 1. Description: Reactivation of latent HIV1 infected in human U1 cells assessed as increase in p24 production after 48 hrs by ELISA. The series is classed as functional, organism-based.
Series [6] relates to PBMC. Description: Induction of IFNgamma1 production in human PBMC at 3 uM after 2 days by ELISA. The series is classed as cell-based. The settings on record: 48 h.
In series [7] the target is Histone deacetylase 3/Nuclear receptor corepressor 2 (HDAC3/NCoR2) (Homo sapiens) (UniProt O15379+Q9Y618). Description: Inhibition of full length human C-terminal His-tagged HDAC3/N-terminal GST-tagged NCOR2 (395 to 489 residues) expressed in baculovirus infected Sf9 insect cells using substrate measured after 60 mins by colorimetric method.
Series [8] is described as follows: Selectivity index, ratio of CC50 for human U937 cells to EC50 for reactivation of latent HIV1 infected in human U1 cells.
Series [9] relates to Human immunodeficiency virus 1. Put plainly: Reactivation of latent HIV1 infected in human J-Lat A2 cells assessed as increase in GFP positive cells at 1 uM after 72 hrs by flow cytometric analysis. The series is classed as functional, organism-based. In short, it runs like this: as §1
Series [10] concerns Human immunodeficiency virus 1. Description: Reactivation of latent HIV1 infected in human U1 cells/uninfected U937 cell mixture assessed as increase in p24 production at 0.57 uM supplemented with fresh medium containing compound every 3 days for 18 days and subsequent dosing at day 18 post dose measured on day 21 by ELISA.
The nature of series [11]: Cytotoxicity against human J-Lat (A2) cells assessed as effect on cell viability at 1 uM after 72 hrs by flow cytometric analysis. The format is cell-based. In short, it runs like this:
as §1

The test system of series [12] is Human immunodeficiency virus 1. Put plainly: Reactivation of latent HIV1 infected in human U1 cells/uninfected U937 cell mixture assessed as reduction in proviral DNA level at 0.57 uM supplemented with fresh medium containing compound every 3 days for 18 days measured post last dose by PCR analysis. The series is classed as functional, organism-based. In short, it runs like this:
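U1/U937 (1:4) cultures treated for 18 days with T20 present and refed with compound every 3 days. HIV-1 pol DNA (200 bp) amplified by PCR for 30 cycles, with B2M (779 bp, 25 cycles) as internal control. Products run on 2% agarose gels and densitometry expressed as the treated/DMSO ratio.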

Series [13] has as its system Human immunodeficiency virus 1. Description: Reactivation of latent HIV1 infected in human J-Lat A2 cells assessed as increase in GFP positive cells at 0.5 nM after 72 hrs by flow cytometric analysis. The series is classed as functional, organism-based. In short, it runs like this:
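J-Lat (A2) cells express GFP on latent HIV-1 activation; 1x10^6 cells/well incubated with LRA(s), alone or in pairs (HDAC inhibitor TPB 0.3 µM or TPyB 1.0 µM), at 37 °C for 72 h; GFP+ cell frequency by flow cytometry; two independent experiments, one-tailed t-test.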

Series [14] in a line: Cytotoxicity against human J-Lat (A2) cells assessed as effect on cell viability at 0.5 nM after 72 hrs by flow cytometric analysis. The format is cell-based. The settings on record: 0.0005 µM. In short, it runs like this:
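J-Lat (A2) cells, 1x10^6 cells/well, exposed to LRA(s) at 37 °C for 72 h; percent viable cells read by flow cytometry, two independent experiments.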

The mark [15] stands for this setting: Human immunodeficiency virus 1, U1, 48 h, read-out: EC50.
Where [16] appears, read: U937 cells (CC50) and latent HIV-1 infected U1 cells (EC50).

Regarding `CC(=O)Nc1ccc(C(=O)Nc2cc(-c3cccs3)ccc2N)cc1`, the Activity entry in series [1] and in series [6] was “Non-Toxic” in each case. In [2], the CC50 at 72 h is 12600 nM. The CC50 at 48 h in series [3] came to 14000 nM. In [4], the “fold change (FC)” value stood at 1.4. Moreover, the EC50 in series [5] (setting [15]) was found to be 930 nM.

As to `Nc1ccccc1NC(=O)c1ccc(-c2cn(CCc3ccsc3)nn2)cc1`, the inhibition result in series [7] was “Active”. For the same compound, in series [8], the selectivity ratio came to 1.4. Further, the CC50 at 48 h in [3] amounted to 830 nM. The “fold change (FC)” value in [4] stood at 0.12. In series [5] (setting [15]), the EC50 was 600 nM.

In the case of `Nc1cc(F)ccc1NC(=O)/C=C/c1cnn(C/C=C/c2ccccc2)c1`, in series [7], the inhibition result was “Active”. Further, in series [4], the “fold change (FC)” value is reported as 0. Also, the EC50 result in series [5] (u1) is “Not Active”.

As to `Nc1ccc(F)cc1NC(=O)c1ccc(CNC(=O)/C=C/c2cccnc2)cc1`, the selectivity ratio in series [8] (setting [16]) came to 3.6. In addition, in series [3], the CC50 at 48 h was determined as 5000 nM. The “fold change (FC)” value in [4] is 1.5. Moreover, the EC50 in series [5] (setting [15]) is 1400 nM.

Turning to `CC(=O)Nc1ccc(C(=O)Nc2nc(-c3cccs3)ccc2N)cc1`, the result in series [9], in series [10] and in series [12] was Active. Besides, the CC50 at 72 h in series [2] stood at 44300 nM. For the same compound, in series [8] (setting [16]), the selectivity ratio is 8.2. The Activity result in series [11] is “Non-Toxic”. For the same compound, the CC50 at 48 h in series [3] came to 47300 nM. Besides, the “fold change (FC)” value in series [4] came out at 1.3. Besides, the EC50 in [5] (setting [15]) stood at 5700 nM.

`C/C=C(/C)C(=O)O[C@H]1C(C)=C[C@]23C(=O)[C@@H](C=C(CO)[C@@H](O)[C@]12O)[C@H]1[C@@H](C[C@H]3C)C1(C)C` [INGENOL MEBUTATE]: the selectivity ratio in [8] (setting [16]) was > 42. For the same compound, the CC50 at 48 h in [3] was > 200 nM. For the same compound, the “fold change (FC)” value in series [4] came to 9.7. Further, the EC50 in series [5] (setting [15]) was 4.8 nM. In addition, the outcome in [13] was Active. For the same compound, in [14], the Activity entry is on record as “Non-Toxic”.

On to `C/C=C1\NC(=O)[C@H]2CSSCC/C=C/[C@H](CC(=O)N[C@H](C(C)C)C(=O)N2)OC(=O)[C@H](C(C)C)NC1=O` [ROMIDEPSIN], for which the selectivity ratio in series [8] (setting [16]) stood at 0.66. Also, the CC50 at 48 h in [3] was determined as 0.73 nM.

In the case of `O=C(CCCCCCC(=O)Nc1ccccc1)NO` [VORINOSTAT], the CC50 at 48 h in series [3] was 780 nM.

For the origin of these results see ChEMBL document CHEMBL4251706, “Elimination of HIV-1 Latently Infected Cells by Gnidimacrin and a Selective HDAC Inhibitor” (ACS Med Chem Lett, 2018).
